Bioassay records deposited in PubChem by The Scripps Research Institute Molecular Screening Center.
OX1R antag-1: antagonists of human orexin 1 receptor (OX1R). O43613. OX1R-expressing cells, FRET antagonist read-out. inhibition, % at 6.6 µM. actives 1.8% (n = 330,000). AID 485270; in the data active means inhibition mostly above about 38%, no sharp cut-off; inactive means mostly below about 40%;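 further: 0% = agonist challenge alone and 100% = reference antagonist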
TAAR1 ag: agonists of human TAAR1. Q96RJ0. CHO RD-HGA16 TAAR1, Fluo-8 calcium fluorescence; vehicle wells 0%, saturating PEA agonist 100%. activation, % at 3 µM. actives 0.99% (n = 360,000). AID 624467;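 active means activation above the mean activation of all test compounds in the run plus 3 SD, cut at about 38% in these data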
Target sequence (Q96RJ0 whole entry, looked up): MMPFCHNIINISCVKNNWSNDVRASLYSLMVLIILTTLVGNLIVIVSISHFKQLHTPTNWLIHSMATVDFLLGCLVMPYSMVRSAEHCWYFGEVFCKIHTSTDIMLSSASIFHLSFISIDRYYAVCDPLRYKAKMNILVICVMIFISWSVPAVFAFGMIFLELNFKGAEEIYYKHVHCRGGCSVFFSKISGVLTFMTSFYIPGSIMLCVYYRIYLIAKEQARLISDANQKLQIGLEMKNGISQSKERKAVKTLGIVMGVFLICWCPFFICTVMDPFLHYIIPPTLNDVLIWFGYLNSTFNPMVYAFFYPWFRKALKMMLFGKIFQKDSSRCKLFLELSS
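System: CHO-derived RD-HGA16 cells with stable Gα16 and human TAAR1 / Times: 17-24 h plating, Fluo-8 75 min 37 °C, 30 min RT / Technique: calcium-sensitive Fluo-8 signal, excitation 470-495, emission 515-575 nm / Measure: % activation relative to PEA EC100 response / Benchmarks: DMSO and PEA EC100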
OX1R antag-2: blocks the human orexin 1 receptor. actives 0.43% (n = 330,000). O43613. CHO/OX1R cells, Fluo-8 calcium fluorescence, orexin A. inhibition, % at 5 µM. AID 434989;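 active means inhibition above its plate's threshold, mean inhibition of all tested compounds on the plate plus 3 SD, cut at about 37% in these data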;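 further: 0% = orexin A challenge wells and 100% = SB-334867-A antagonist wells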
TAAR1 antag: human TAAR1 antagonism; Q96RJ0; CHO RD-HGA16 TAAR1, Fluo-8 calcium fluorescence, antagonist; inhibition, % at 3 µM; actives 1.5% (n = 360,000); AID 624466;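 active means inhibition above a per-plate cutoff, the mean inhibition of test compounds on that plate plus 3 SD, cut at about 49% in these data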;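 further: 0% = DMSO plus EC80 beta-PEA response and 100% = DMSO alone without agonist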
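Test system – hTAAR1-expressing CHO RD-HGA16 cells, Gα16-coupled · Also added – β-PEA at EC80 concentration, post-compound challenge · Compound – 3 µM, single point · Incubation – dye loading 75 min at 37 °C, then 30 min room temperature · Measured by – Fluo-8 intracellular calcium dye fluorescence, real-time kinetic reads · Benchmarks – vehicle and agonist controls · Replicates – singlicate, one well per test compound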
GPR7 antagonist: blocks human GPR7 receptor signaling; P48145; GPR7-expressing cells, fluorescence antagonist assay; AID 1861; inhibition, % at 4.4 µM; actives 1.1% (n = 290,000); in the data active means inhibition above about 16%, passing the limit was not always enough;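 further: cells stimulated with the agonist NPW; 0% = agonist with vehicle and 100% = vehicle without agonist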
Target sequence (P48145 whole entry, looked up): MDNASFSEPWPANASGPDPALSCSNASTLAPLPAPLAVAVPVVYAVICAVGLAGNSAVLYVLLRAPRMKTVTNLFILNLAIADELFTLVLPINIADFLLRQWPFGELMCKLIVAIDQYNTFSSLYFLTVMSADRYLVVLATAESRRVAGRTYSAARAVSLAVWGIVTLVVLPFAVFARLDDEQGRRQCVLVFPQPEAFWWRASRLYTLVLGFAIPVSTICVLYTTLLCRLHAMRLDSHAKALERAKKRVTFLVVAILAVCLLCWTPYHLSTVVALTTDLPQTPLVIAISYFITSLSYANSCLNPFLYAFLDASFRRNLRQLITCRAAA
CHO parental Ca: counter-screen for OX1R antagonists: effect in parental CHO cells | parental CHO-K1, ATP-induced calcium, Fluo-8 fluorescence | inhibition, % at 5.6 µM | actives 0.63% (n = 330,000);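 active means inhibition above that plate's mean sample inhibition plus 3 SD, cut at about 26% in these data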;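 further: 0% = ATP-challenged DMSO wells and 100% = DMSO wells without ATP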
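Test system: untransfected parental CHO cell line; also added: ATP stimulus; dosing: 5.6 µM, single dose; signal: calcium-sensitive Fluo-8 fluorescence; measure: percent inhibition of ATP-evoked calcium rise, normalized to controls; benchmarks: low control ATP plus DMSO, high control DMSO only; replication: one well per compound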
* marks the source's active call; other numbers are inactive results; . = not tested or not shown. In the library only some 4.5% were active in any assay of this set; here they are far more common.

SMILES	OX1R antag-1	TAAR1 ag	OX1R antag-2	TAAR1 antag	GPR7 antagonist	CHO parental Ca
COC(=O)C1=C(C)N(Cc2ccc(C(F)(F)F)cc2)C(=NCc2ccc(C(F)(F)F)cc2)NC1c1cccc(C(F)(F)F)c1 (centres undefined)	.	13.1	.	-2.3	.	.
COc1cc(/C=C2\SC(=S)N(Nc3ncc(C(F)(F)F)cc3Cl)C2=O)ccc1O	7.0	52.3*	48.6*	65.7*	10.8	39.7*
COc1ccc(OC)c(C(=O)NC2CCSc3ccccc32)c1 (centres undefined)	47.1*	-2.9	-21.3	6.0	-0.9	-24.0
COC(=O)/C=C1\SC(N2CCOCC2)=C(c2ccc(OC)cc2)C1=O	70.2*	10.0	-15.5	2.2	-10.9	-11.8
COc1ccc(C)cc1-n1nnnc1SC(C)C(=O)NC1CCCC1 (centres undefined)	2.4	-1.2	-21.1	4.3	.	-19.5
CCC(C)NC(=O)C1CCC(CNS(=O)(=O)c2cccc3nsnc23)CC1 (centres undefined)	49.7*	.	-8.2	.	-6.7	-9.7
O=C(COc1ccccc1)Nc1cccc(-c2nn[nH]n2)c1	10.3	-0.5	-8.1	5.0	-12.7	-3.3
CCOC(=O)c1ccc(NC(=O)OC[C@@H]2CSCCS(=O)(=O)N2)cc1	.	17.3	.	7.5	.	.
CC1(C(=O)NCc2ccc(C(F)(F)F)cc2)CCN1Cc1ccccc1OC(F)F (centres undefined)	.	9.5	.	55.6*	.	.
CCCCOc1ccc(OCCSc2nc3ccccc3n2CC(=O)O)cc1	15.8	-1.6	8.2	1.5	27.1	-9.1
COc1ccccc1OCCSc1nnnn1-c1ccc(C)cc1	16.2	-0.9	-41.2	19.0	.	40.1*
CCc1ccc(C2C(C#N)=C(N)SC(N)=C2C#N)cc1	26.3	43.3*	-2.7	31.7	-6.9	9.0
CSC1=NSC2=NC(=O)/C(=C\c3coc4ccccc4c3=O)C(=N)N12	23.2	383.0*	15.2	107.4*	-0.7	15.4
CCOc1cc(-c2nc3ccccn3c2NCC2CCCO2)ccc1O (centres undefined)	9.2	24.4	-11.8	56.9*	13.5	1.5
COc1ccc(C(=O)/C=C2/C(=O)Nc3ccccc32)c(OC)c1	10.6	13.0	1.9	18.9	14.8	6.8
COCCNC(=O)C(c1ccc(O)cc1)N(Cc1ccccc1)C(=O)CCC(=O)Nc1ccccn1 (centres undefined)	15.3	-1.6	0.5	7.8	4.6	-4.4
COc1ccc(S(=O)(=O)N2CCOC2CNC(=O)C(=O)NCCc2c[nH]c3ccccc23)cc1C (centres undefined)	55.4*	9.1	5.0	37.4	-8.5	-0.5
c1ccc(-c2nc3c(ccc4ccccc43)[nH]2)nc1	70.5*	9.2	-8.8	-0.8	1.6	-12.9
Clc1ccc(OCCN2CCN(c3ncnc4sccc34)CC2)cc1	48.6*	12.9	5.3	17.4	19.7*	11.2
COC(=O)CNC(=O)/C=C/c1cc(Br)ccc1OC	21.9	1.5	-13.7	-19.1	-1.7	-5.1
CC1(C)CC(C(CC(=O)O)c2ccccc2)CCO1 (centres undefined)	-1.7	1.9	-8.1	0.1	13.3	-13.1
CCc1ccc(CNC(=O)CCCn2c(=O)c3cccn3c3cccnc32)cc1	9.7	1.8	-15.7	-30.7	-7.3	-25.3
CCOc1ccccc1NC(=O)CSc1nc2cccnc2n1C	52.5*	5.6	4.6	16.8	1.5	-6.5
COc1ccccc1CCn1cnc(-c2cccc(Br)c2)c1CC(C)C	.	21.9	.	29.6	.	.
COc1cc2[nH]c(=O)n3nc(-c4ccccc4)nc3c2cc1OC	36.6*	.	0.8	.	2.6	-7.9
SMILES	OX1R antag-1	TAAR1 ag	OX1R antag-2	TAAR1 antag	GPR7 antagonist	CHO parental Ca
CN(C)CCCN1C(=O)c2cccc3c([N+](=O)[O-])ccc(c23)C1=O	68.2*	2.5	21.1	-3.2	15.3	18.2
CC(C(=O)Nc1ccccc1Br)c1ccc([N+](=O)[O-])cc1 (centres undefined)	14.7	21.3	4.8	2.9	9.6	-8.1
CCCOc1ccc(F)cc1-c1cc(C(=O)Nc2ccccc2)[nH]n1	.	2.1	.	44.0	.	.
CC(=O)Nc1ccc(NC(=O)c2ccc(-c3c(C)noc3C)c3ccoc23)cc1	.	6.3	.	-7.3	.	.
Cc1cccc(CS(=O)(=O)c2nnc([C@H](Cc3ccccc3)NC(=O)OC(C)(C)C)o2)c1	16.9	.	57.0*	.	7.7	66.7*
O=C(OCC(=O)N1CCC(c2ccccc2)=N1)c1ccc([N+](=O)[O-])s1	61.0*	2.4	-26.8	8.4	.	-17.2
CCNC(=O)C1CCCN(C(=O)c2ccc(C(F)(F)F)cc2)CC1 (centres undefined)	.	3.4	.	-9.1	.	.
O=C(Nc1ccc(Br)cc1)c1cccc(N2C(=O)C3C4C=CC(C4)C3C2=O)c1 (centres undefined)	16.0	9.8	-33.6	36.7	-3.2	-18.2
CC(NC(=O)Cc1ccc(F)cc1)c1ccccc1 (centres undefined)	10.9	7.0	-18.6	3.7	-11.2	-22.4
CCCN1CCN(S(=O)(=O)c2ccc3c(c2)NC(=O)C(C)C(=O)N3)CC1 (centres undefined)	17.0	0.0	-15.3	-18.2	-7.3	-0.8
CC(=O)Nc1cccc(-c2nc3ccc(NC(C)=O)cc3s2)c1	18.7	2.2	-7.8	3.0	-6.7	-11.1
O=C(CNC(=O)c1ccccc1Br)N/N=C\c1cc([N+](=O)[O-])cc(Br)c1O	52.7*	8.9	-0.2	-22.6	-0.2	0.5
COC(=O)[C@@]1(C(C)C)N=C(c2cc(OC)c(OC)c(OC)c2)[C@]2(O1)C(=O)N(C)c1ccccc12	.	7.3	.	-2.2	.	.
COc1cc(CNCC(O)c2ccccc2)ccc1OCc1ccc(Cl)nc1 (centres undefined)	5.3	39.2*	-15.1	-10.6	6.1	-21.6
CCOCCCNS(=O)(=O)c1ccccc1	10.1	3.2	-9.2	8.7	2.4	-4.9
CCOc1ncccc1C(=O)Nc1ccc2nc(C)sc2c1	76.2*	-0.2	-3.7	0.3	-5.4	-5.7
CN(C(=O)CN1C(=O)c2ccc([N+](=O)[O-])cc2C1=O)C1CCCCC1	64.0*	5.9	-7.0	-3.8	.	-8.9
COc1cc(/C=N/NC(=O)c2cc3c(ccc4ccccc43)o2)cc(OC)c1O	52.5*	9.2	7.0	33.0	5.2	-9.1
c1ccc(CNc2nc(-c3ccccc3)nc3ccccc23)cc1	28.8	0.1	-28.9	0.8	-22.4	-11.4
O=C(Nc1ccc(N2CCN(C(=O)c3ccccc3)CC2)cc1)c1ccc2c(c1)OCCO2	26.3	8.3	-5.4	11.9	14.7	-7.7
COc1ccc(-c2ccccc2C2Cc3nnccc3CN2)cc1 (centres undefined)	.	4.1	.	0.4	.	.
Cc1cc(C)c(NC(=O)C2CCN(S(C)(=O)=O)CC2)c(C)c1	.	1.2	.	-3.5	.	.
